Active and inactive are the calls of the source. The calls are words filed in the database; no cut-off is given here.
Key:
[1] = target: T1, Histone-lysine N-methyltransferase EZH2 (Homo sapiens, UniProt Q15910); assay: Inhibition of EZH2 in human U937 cells assessed as H3K27me3 level at 50 uM in presence of vorinostat incubated for 120 hrs by Western blot analysis (reference value: 1); type: cell-based; conditions: U-937
How it was run: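 U937 leukemia cells given EZH2 inhibitor 50 μM together with HDAC inhibitor 0.5 μM; Western blot at 96 and 120 h for H3K27me3 or acetyl-H3, actin as loading control; densitometry normalized to loading control then to DMSO vehicle.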

U-937 [2] = assay: Cytotoxicity against human U937 cells assessed as reduction in cell viability at 25 uM incubated for 72 hrs by CellTiter-Glo Luminescent cell viability assay relative to control; type: functional; conditions: U-937, 72 h
How it was run: (§1)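 Viability after 72 h of single-agent or combined treatment with the HDAC inhibitor (0.05–0.25 μM) and the EZH2 inhibitor. EZH2 inhibitor range: U937 5–25 μM; RH4 10–50 μM. Synergy was assessed by combination index and isobologram analysis.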

[3] = target: T2, Protein deacetylase HDAC6 (Homo sapiens) (UniProt Q9UBN7); assay: Inhibition of HDAC6 in human RH4 cells assessed as acetylated alpha-tubulin level at 50 uM in presence of vorinostat incubated for 96 hrs by Western blot analysis (reference value: 1); type: cell-based
T2 sequence (whole entry): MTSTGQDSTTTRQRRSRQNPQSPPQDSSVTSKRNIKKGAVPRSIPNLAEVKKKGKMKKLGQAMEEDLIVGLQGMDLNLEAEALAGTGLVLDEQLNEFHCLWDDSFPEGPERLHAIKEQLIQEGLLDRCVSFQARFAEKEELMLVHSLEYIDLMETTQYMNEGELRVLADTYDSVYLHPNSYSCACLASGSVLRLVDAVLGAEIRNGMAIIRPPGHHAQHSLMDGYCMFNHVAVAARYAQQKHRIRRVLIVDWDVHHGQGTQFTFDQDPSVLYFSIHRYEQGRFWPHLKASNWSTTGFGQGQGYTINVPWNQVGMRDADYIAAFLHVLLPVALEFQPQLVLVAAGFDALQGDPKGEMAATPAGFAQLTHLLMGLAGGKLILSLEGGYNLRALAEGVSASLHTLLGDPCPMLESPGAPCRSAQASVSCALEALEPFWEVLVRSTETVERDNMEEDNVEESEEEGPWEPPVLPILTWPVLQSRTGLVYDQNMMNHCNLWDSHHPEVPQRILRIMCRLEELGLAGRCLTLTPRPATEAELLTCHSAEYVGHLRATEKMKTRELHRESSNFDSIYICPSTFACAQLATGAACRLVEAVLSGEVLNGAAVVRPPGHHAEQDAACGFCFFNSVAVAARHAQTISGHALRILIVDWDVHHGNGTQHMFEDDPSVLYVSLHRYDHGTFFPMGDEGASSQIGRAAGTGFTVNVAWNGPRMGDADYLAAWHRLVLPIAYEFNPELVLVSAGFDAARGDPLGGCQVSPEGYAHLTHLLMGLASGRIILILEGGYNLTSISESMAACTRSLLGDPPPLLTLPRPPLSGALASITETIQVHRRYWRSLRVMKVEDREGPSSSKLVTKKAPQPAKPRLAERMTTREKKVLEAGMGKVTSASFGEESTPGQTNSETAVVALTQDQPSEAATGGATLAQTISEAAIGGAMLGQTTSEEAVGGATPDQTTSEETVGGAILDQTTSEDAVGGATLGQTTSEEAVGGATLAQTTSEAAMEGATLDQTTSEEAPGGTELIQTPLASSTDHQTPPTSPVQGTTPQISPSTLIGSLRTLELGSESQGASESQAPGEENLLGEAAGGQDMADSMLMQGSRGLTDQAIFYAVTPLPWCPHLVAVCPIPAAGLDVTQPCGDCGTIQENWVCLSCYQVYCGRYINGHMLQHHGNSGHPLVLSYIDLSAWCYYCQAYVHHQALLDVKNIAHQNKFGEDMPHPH
How it was run: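 RH4 cells co-treated with EZH2 inhibitor at 50 μM plus HDAC inhibitor at 0.15 μM; Western blot after 72 or 96 h for H3K27me3 or acetyl-tubulin, vinculin loading control; densitometry normalized to loading control then DMSO vehicle.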

[4] = target: T1, Histone-lysine N-methyltransferase EZH2; assay: Inhibition of EZH2 in human U937 cells assessed as H3K27me3 level at 50 uM incubated for 96 hrs by Western blot analysis; type: cell-based; conditions: U-937
U-937 [5] = assay: Cytotoxicity against human U937 cells assessed as combinational index measured at fraction affected value of 0.68 in presence of vorinostat at 10 uM incubated for 72 hrs by CellTiter-Glo Luminescent cell viability assay; type: functional; how it was run: as §1
[6] = Cell cycle arrest in human RH4 cells assessed as G0/G1 accumulation at 14 uM incubated for 72 hrs by propidium iodide staining based flow cytometry (reference value: 46.2 %); type: functional
U-937 [7] = assay: Cytotoxicity against human U937 cells assessed as reduction in cell viability at 10 uM incubated for 96 hrs by CellTiter-Glo Luminescent cell viability assay relative to control; type: functional; conditions: U-937, 96 h
How it was run: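 Viability of U937 (5–25 μM) and RH4 (5–35 μM) cells after 48, 72 and 96 h of treatment at increasing concentrations.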

[8] = Induction of apoptosis in human RH4 cells assessed as viable cells at 28 uM incubated for 72 hrs by annexin V-FITC staining based flow cytometry (reference value: 86.6 %); type: functional; conditions: Rh4, 72 h, read-out: Activity
U-937 [9] = assay: Cell cycle arrest in human U937 cells assessed as subG1 accumulation at 25 uM incubated for 72 hrs by propidium iodide staining based flow cytometry (reference value: 4.9 %); type: functional
Histone deacetylase 2 = Histone deacetylase 2 (Homo sapiens, UniProt Q92769)
U-937 [10] = assay: Induction of apoptosis in human U937 cells assessed as viable cells at 10 uM incubated for 72 hrs by annexin V-FITC staining based flow cytometry (reference value: 95.4 %); type: functional; conditions: U-937, 72 h, read-out: Activity
[11] = Cell cycle arrest in human RH4 cells assessed as subG1 accumulation at 28 uM incubated for 72 hrs by propidium iodide staining based flow cytometry (reference value: 1.9 %); type: functional
U-87MG ATCC [12] = assay: Upregulation of E-cadherin levels in human U87 cells at 5 to 25 uM incubated for 24 hrs by Western blot analysis; type: functional, cell-based
How it was run: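 U87 glioblastoma cells treated 24 h at 5, 10 and 25 μM with DMSO control; E-cadherin and Snail probed by Western blot, tubulin as loading control.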

U-937 [13] = assay: Induction of apoptosis in human U937 cells assessed as late apoptotic cells at 10 uM incubated for 72 hrs by annexin V-FITC staining based flow cytometry (reference value: 0.7 %); type: functional
U-937 [14] = assay: Induction of differentiation of human U937 cells assessed as increase in CD11b level at 10 uM incubated for 72 hrs by flow cytometry analysis; type: functional
How it was run: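 U937 cells were treated for 72 h at 10 and 25 μM, and surface CD11b expression was measured as a differentiation marker.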

U-87MG ATCC [15] = assay: Upregulation of snail in human U87 cells at 5 to 25 uM incubated for 24 hrs by Western blot analysis; type: functional, cell-based
How it was run: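 U87 glioblastoma cells exposed for 24 h at 5, 10 and 25 μM, with DMSO vehicle as control. Snail and E-cadherin protein levels were read by Western blot, with tubulin as the loading control.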

T1 sequence (Q15910 whole entry, looked up): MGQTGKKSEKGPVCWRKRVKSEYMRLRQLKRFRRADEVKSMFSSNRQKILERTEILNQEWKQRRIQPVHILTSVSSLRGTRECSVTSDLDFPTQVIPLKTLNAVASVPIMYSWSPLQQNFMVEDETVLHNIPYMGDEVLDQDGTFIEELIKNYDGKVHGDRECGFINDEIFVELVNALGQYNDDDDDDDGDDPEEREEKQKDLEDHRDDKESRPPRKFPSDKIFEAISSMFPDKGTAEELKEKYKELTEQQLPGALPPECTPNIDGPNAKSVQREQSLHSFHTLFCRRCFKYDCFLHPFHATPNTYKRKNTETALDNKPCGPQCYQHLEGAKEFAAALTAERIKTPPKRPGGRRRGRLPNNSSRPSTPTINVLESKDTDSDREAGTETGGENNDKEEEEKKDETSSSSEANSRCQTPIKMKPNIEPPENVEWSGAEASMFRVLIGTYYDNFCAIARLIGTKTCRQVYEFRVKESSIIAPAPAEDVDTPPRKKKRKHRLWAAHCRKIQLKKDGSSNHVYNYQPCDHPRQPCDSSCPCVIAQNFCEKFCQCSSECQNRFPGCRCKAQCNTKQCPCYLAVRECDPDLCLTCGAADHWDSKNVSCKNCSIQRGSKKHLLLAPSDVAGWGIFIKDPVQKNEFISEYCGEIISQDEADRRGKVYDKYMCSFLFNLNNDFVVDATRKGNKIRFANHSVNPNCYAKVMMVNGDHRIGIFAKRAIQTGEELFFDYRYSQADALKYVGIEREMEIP
Sequence of Histone deacetylase 2 (Q92769 whole entry): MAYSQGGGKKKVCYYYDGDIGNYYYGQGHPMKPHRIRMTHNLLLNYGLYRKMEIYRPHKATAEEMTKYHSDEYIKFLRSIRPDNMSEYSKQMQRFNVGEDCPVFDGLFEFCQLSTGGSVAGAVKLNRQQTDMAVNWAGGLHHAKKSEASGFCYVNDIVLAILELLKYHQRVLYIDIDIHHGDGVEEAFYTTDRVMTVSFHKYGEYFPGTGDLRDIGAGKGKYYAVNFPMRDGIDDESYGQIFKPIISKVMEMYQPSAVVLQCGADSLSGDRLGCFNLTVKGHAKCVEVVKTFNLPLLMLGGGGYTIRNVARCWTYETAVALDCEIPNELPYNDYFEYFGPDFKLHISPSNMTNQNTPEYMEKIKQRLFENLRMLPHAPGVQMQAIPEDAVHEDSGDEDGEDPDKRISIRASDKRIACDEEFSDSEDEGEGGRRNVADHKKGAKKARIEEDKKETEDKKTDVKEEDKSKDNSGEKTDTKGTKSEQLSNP

| fold change (FC) [1] | fold change (FC) [3] | fold change (FC) [4] | IC50 (Histone deacetylase 2) [nM] | Compound | inhibition at 25 µM (U-937 [2]) [%] | CI (U-937 [5]) | Activity [6] [%] | inhibition at 10 µM (U-937 [7]) [%] | viability at 28 µM [8] [%] | Activity (U-937 [9]) [%] | viability at 10 µM (U-937 [10]) [%] | Activity [11] [%] | Activity (U-87MG ATCC [12]) | Activity (U-937 [13]) [%] | fold change (FC) (U-937 [14]) | Activity (U-87MG ATCC [15]) |
| --- | --- | --- | --- | --- | --- | --- | --- | --- | --- | --- | --- | --- | --- | --- | --- | --- |
| 0.6 | 1.3 | 0.9 | – | Cc1cc(C)c(CNC(=O)c2cc(C)n(-c3ccccc3)c2C)c(=O)[nH]1 | 25 | 0.14 | – | – | – | – | – | – | – | – | – | – |
| – | – | – | 1330 | Cc1cc(C)c(CNC(=O)c2cc(C)n(-c3cccc(NC(=O)CCCCCCC(=O)NO)c3)c2C)c(=O)[nH]1 | – | – | 47.2 | 60 | 68.7 | 36.1 | 95 | 28.1 | Active | 0.7 | 2 | inactive |
